Source: PubChem (several laboratories)
MT stabilize HCS = microtubule stabilization, imaging screen; HeLa tubulin immunostaining HCS, 24 h; share of cells brighter than vehicle mean+2SD; % tubulin-high responders, % at 10 µM; 0.83% of 200,000 active; AID 2205;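 active means plate Z-score above 3 for both tubulin-high and condensed-nucleus cell shares, with cell loss under 80%, at 10 µM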;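 further: anti alpha tubulin signal scored within the nucleus-defined area of each cell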
PGE2 EP2 inh = blocks the human prostaglandin E2 receptor EP2 | 0.52% of 260,000 active | AID 1422 | C6 glioma cells expressing human EP2, cAMP TR-FRET; cells stimulated with saturating PGE2 | inhibition, % at 25 µM;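 active means percent inhibition above 40 after rounding to a whole number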;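 further: rat C6 glioma host cells with rolipram phosphodiesterase inhibitor present; the protocol text gives 20 µM as final concentration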
Target sequence (P43116 whole entry, looked up): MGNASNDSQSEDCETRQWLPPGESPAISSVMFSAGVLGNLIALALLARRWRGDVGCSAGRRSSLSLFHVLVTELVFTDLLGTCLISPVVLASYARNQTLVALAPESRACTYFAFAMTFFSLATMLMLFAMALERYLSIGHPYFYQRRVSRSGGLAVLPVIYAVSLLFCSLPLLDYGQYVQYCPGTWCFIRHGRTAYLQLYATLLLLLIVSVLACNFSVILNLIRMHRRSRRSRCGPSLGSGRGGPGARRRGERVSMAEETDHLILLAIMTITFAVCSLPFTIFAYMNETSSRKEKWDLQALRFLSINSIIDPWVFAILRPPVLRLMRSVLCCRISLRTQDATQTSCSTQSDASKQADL
EP2 modulator = EP2 receptor (human) modulation; 0.83% of 260,000 active; AID 940; P43116; induction, % at 25 µM; EP2-expressing cells, cAMP HTRF FRET, PGE2 co-stimulation;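 active means compounds whose cAMP rise, as percent of the full-agonist control response, exceeds 60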;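 further: rat C6 glioma line stably carrying human EP2 under a CMV promoter; the protocol text gives 20 µM as final concentration; 100% = response of wells given 1 µM PGE2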
bCat nuc transl = beta-catenin nuclear translocation modulation | 0.3% of 190,000 active | HeLa beta-catenin nuclear translocation, immunofluorescence imaging | nuclear translocation activity, % at 5 µM;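 active means nuclear translocation activity above 50% at 5 µM, with a well cell count of 50 or more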;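 further: per-cell ratio of nuclear to cytoplasmic median beta-catenin stain intensity; plate controls were DMSO negative control for no effect and GSK-3 inhibitor IX positive control for full effect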
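Signal – beta-catenin immunofluorescence imaging with DAPI · Test system – human HeLa cell line · Dosing – 5 µM primary single dose, 0.1% DMSO, 0.02–20 µM confirmation series · Measure – % activation, nuclear-to-cytoplasmic median beta-catenin signal ratio per cell · Incubation – 24 h compound exposure at 37°C, 5% CO2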
Tb hexokinase = T. brucei hexokinase 1 inhibition; recombinant TbHK1, G6PDH-coupled NADH A340; inhibition, % at 10 µM; 0.11% of 220,000 active; AID 1430;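 active means inhibition of 50% or more in the single-dose primary screen; inactive means inhibition below 50%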
HMGR II inh = blocks class II HMG-CoA reductase of Enterococcus faecalis; purified E. faecalis HMGR, NADPH absorbance 340 nm kinetic; inhibition, % at 10 µM; 0.41% of 190,000 active;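 active means inhibition above a set limit, the median over all tested compounds plus 3 SD, cut at about 9.5% in these data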;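 further: enzyme runs in reverse so mevalonate oxidation gives rising NADPH absorbance; 0% = complete reaction with DMSO and 100% = background rate lacking mevalonate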
Active calls of the source: *; . = not tested or not shown. Only some compounds are listed: those with a hit (about 2.4% of all), similar ones and a draw of the others.

SMILES	MT stabilize HCS	PGE2 EP2 inh	EP2 modulator	bCat nuc transl	Tb hexokinase	HMGR II inh
C[C@@]12CC[C@@H]3[C@H](CC=C4C[C@@H](O)CC[C@@]43C)[C@H]1CC[C@H]2N(CCO)CCO	.	49*	10	.	.	.
COc1cc2c(cc1OC)C(c1cccs1)N(C(=O)c1ccncc1)CC2 (stereo not given)	23*	5	28	32	-4	-4
O=C(OCCN1C(=O)c2cccc3c(N4CCOCC4)ccc(c23)C1=O)c1cc(Cl)cc(Cl)c1	30*	8	4	.	33	0
COC(=O)c1cc([N+](=O)[O-])c(-n2cncn2)c([N+](=O)[O-])c1	2	77*	25	-1	-7	-8
O=C(Nc1ccc(Br)cn1)c1ccc2nccnc2c1	12*	10	.	.	-14	.
CCCC(=O)N1c2ccccc2C(=C2SC(C(=O)OC)=C(C(=O)OC)S2)C(=S)C1(C)C	42*	9	34	-1	3	-8
COc1ccc(NC(=O)C2CCN(C(=O)c3ccccc3Cl)CC2)c(OC)c1	.	14	-6	.	.	.
S=c1[nH]nc(-c2cccc(Br)c2)o1	3	53*	28	-1	-5	-2
O=S(=O)(c1ccc(Cl)cc1)c1cnc(-c2cccnc2)nc1-c1ccccc1	1	6	22	0	-5	-1
C[N+](C)(C)CCCSc1nc2ccccc2[nH]1	.	42*	21	.	.	.
Cc1ccc(Cn2c(SCCN3CCOCC3)nc3c2c(=O)[nH]c(=O)n3C)cc1	.	7	-17	.	.	.
Cc1[nH]nc2c1C(c1ccc(-c3ccccc3C#N)o1)C(C#N)=C(N)O2 (stereo not given)	8	63*	-33	1	-19	-2
COc1ccc(/C(O)=C2/C(=O)C(=O)NC2c2ccc(F)cc2)cc1OC (stereo not given)	.	13	70*	.	.	.
CCOC(=O)C(=Cc1cc(=O)c(OC)co1)C(=O)OCC	25*	26	-34	0	2	2
CCOC(=O)c1sc(NC(=O)CCN2CCN(C)CC2)c(C(=O)OCC)c1C	2	4	-46	0	3	2
Cc1cc(=O)n2[nH]c(CC(=O)NC3(c4ccccc4)CCCC3)nc2n1	.	2	-13	.	.	.
O=C(NCCc1ccccc1)c1ncoc1-c1cccs1	.	8	-60	.	.	.
CCC1CCc2nc3sc(C(=O)NC(C)C)c(N)c3cc2C1 (stereo not given)	.	9	-21	.	.	.
C[C@@H]1CC=C[C@H]2[C@H]1C(=O)N(Cc1ccccc1)[C@H]2c1ccc(C(F)(F)F)cc1	.	8	61*	-2	-3	.
c1ccc(-c2ccccc2OCCCN2CCCCC2)cc1	2	18	15	-3	-3	2
COc1cc(C=O)ccc1OCc1ccccc1Br	3	5	65*	1	2	-1
Cc1cc(C)cc(N(C(=O)Cn2nnc3ccccc32)C(C(=O)NCc2ccco2)c2ccc(C)o2)c1 (stereo not given)	.	9	34	.	.	.
COc1ccc(N2CCN(C(CNC(=O)C(C)(C)C)c3ccco3)CC2)cc1 (stereo not given)	5	11	-8	-2	2	11*
c1ccc(-c2nnsc2-c2ncc[nH]2)cc1	3	4	-27	-1	-10	1
O=C(CSc1nnc(COc2cccc3cccnc23)o1)N1CCCC1	1	10	8	-2	3	12*
SMILES	MT stabilize HCS	PGE2 EP2 inh	EP2 modulator	bCat nuc transl	Tb hexokinase	HMGR II inh
CCOc1ccc(-n2nnnc2SCC(=O)NCc2ccc3c(c2)OCO3)cc1	.	6	-74	.	.	.
O=C(OCc1ccc(Cl)cc1)c1cccnc1Cl	3	13	-34	3	2	0
O=C(O)CSc1ccc(-c2nc3ccccc3[nH]2)cn1	.	8	-32	.	.	.
Nc1nc(SCC(=O)C2CCC(Br)CC2)c2[nH]cnc2n1 (stereo not given)	.	49*	-33	.	.	.
c1ccc(-c2nnc3sc(-c4ccncc4)nn23)cc1	4	4	6	.	-3	-2
COc1nc(-c2cccs2)cc(-c2ccc(C)cc2)c1C#N	42*	9	28	-2	-3	-2
CCc1ccc2[nH]c(=O)c(CN(Cc3cccnc3)S(=O)(=O)c3c(C)cc(C)cc3C)cc2c1	.	12	25	.	.	.
O=C(Nc1ccc(Cl)cc1)NC1CCCc2ccccc21 (stereo not given)	30*	8	-33	.	-191	0
CC(C)c1nc(SCC(=O)Nc2ccc3c(c2)OCCO3)c2c(=O)n(C)c(=O)n(C)c2n1	22*	8	11	2	-6	-6
CCCC(c1nnnn1C(C)(C)C)N(Cc1cc2cc(C)ccc2[nH]c1=O)C1CCCCC1 (stereo not given)	.	9	66*	.	.	.
COC(=O)COc1ccccc1C1C(C(=O)OC)=C(N)OC2=C1C(=O)CC(C)(C)C2 (stereo not given)	.	9	17	.	.	.
CC(C)n1nnnc1-c1cccc(Cl)c1	2	3	18	-1	3	1
CC(=O)N(C1=C(Cl)C(=O)c2ccccc2C1=O)C1CCCCC1	.	124*	-30	3	11	.
CCOc1cc(C#N)c(NC(=O)c2cccnc2)cc1OCC	39*	7	-5	.	3	2
Cc1cc(NC(=O)c2ccc(S(=O)(=O)N3CC(C)OC(C)C3)cc2)no1 (stereo not given)	.	10	-28	.	.	.
COc1cccc(N=C2SC(C(=O)Nc3ccccc3F)CC(=O)N2C)c1 (stereo not given)	5	163*	-19	-2	-4	-6
COc1ccc(OC)c(C(=O)CSc2nc(C)nc3sc4c(c23)CCCC4)c1	.	17	37	.	.	.
CC(C)NC(=O)Cn1cc(CN2CCC(O)(c3ccccc3F)CC2)c2ccccc21	.	9	-51	.	.	.
Cn1ccnc1C1(O)CC2CCC(C1)N2C(=O)c1c(F)cccc1F (stereo not given)	.	.	5	.	.	.
CC1(C)CC(=O)C2=C(C1)Nc1ccccc1NC2c1cc(O)ccc1O (stereo not given)	.	47*	-88	.	.	.
CN1CCCCC1CCN1c2ccccc2Sc2ccc(S(C)=O)cc21 (stereo not given)	.	18	.	-3	.	6
CCOc1cc(CN2CCN(S(=O)(=O)c3ccc(F)cc3)CC2)ccc1OC	.	15	-19	.	.	.
OC(c1cc(-c2ccc(C(F)(F)F)cc2)nc(C(F)(F)F)c1)C1CCCCN1 (stereo not given)	.	54*	-30	34	16	.
Cc1cc(C=O)c2c(c1)C=CC1(Oc3ccccc3C(=O)N1C)O2 (stereo not given)	3	.	38	.	-15	19*
Cn1c(=O)n(Cc2ccco2)c(=N)c2c3c(sc21)CCC3	3	5	14	0	1	0
O=C(O)[C@H](Cc1ccc(O)c([N+](=O)[O-])c1)N1C(=O)c2ccccc2C1=O	.	51*	10	.	.	.
CCOc1ccc(S(=O)(=O)N(C)CCO)cc1-c1nc2c(C(C)(C)C)nn(C)c2c(=O)[nH]1	3	.	1	0	-4	25*
Cc1ccc(S(=O)(=O)N(CCCO)Cc2cc3cc4c(cc3[nH]c2=O)OCCO4)cc1	.	26	-46	.	.	.
